Key:
Assay type in all cases: functional
Enterococcus faecium [1] = test: Antibacterial activity against Enterococcus faecium N490 after 18 hrs by agar dilution method
How it was run: (§1)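 Agar-dilution MIC against Gram-positive strains. Compounds in DMSO, geometric dilutions giving final 100−0.75 mg/L in Mueller Hinton agar. Strains grown 18 h at 37 °C in trypticase soy broth, diluted in sterile water, spotted by Steers inoculator (about 1000 UFC/spot). Plates incubated 18 h at 37 °C; DMSO blank; ofloxacin positive control. MIC = lowest concentration with no visible growth.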

Enterococcus gallinarum [2] = test: Antibacterial activity against Enterococcus gallinarum N492 after 18 hrs by agar dilution method; how it was run: as §1
Staphylococcus aureus [3] = test: Antibacterial activity against Staphylococcus aureus CIP 7625 after 18 hrs by agar dilution method; how it was run: as §1
Staphylococcus aureus [4] = test: Antibacterial activity against Staphylococcus aureus CIP 53154 after 18 hrs by agar dilution method; how it was run: as §1
Bacillus cereus [5] = test: Antibacterial activity against Bacillus cereus N190 after 18 hrs by agar dilution method; how it was run: as §1
Listeria monocytogenes [6] = test: Antibacterial activity against Listeria monocytogenes N783 after 18 hrs by agar dilution method; how it was run: as §1
Bacillus cereus [7] = test: Antibacterial activity against Bacillus cereus N349 after 18 hrs by agar dilution method; how it was run: as §1
Listeria monocytogenes [8] = test: Antibacterial activity against Listeria monocytogenes N851 after 18 hrs by agar dilution method; how it was run: as §1
Listeria monocytogenes [9] = test: Antibacterial activity against Listeria monocytogenes CIP 103575 after 18 hrs by agar dilution method; how it was run: as §1
Enterococcus gallinarum [10] = test: Antibacterial activity against Enterococcus gallinarum CIP 105985 after 18 hrs by agar dilution method; how it was run: as §1
[11] = test system: Staphylococcus saprophyticus; test: Antibacterial activity against Staphylococcus saprophyticus CIP 76125 after 18 hrs by agar dilution method; how it was run: as §1
Enterococcus faecalis [12] = test: Antibacterial activity against Enterococcus faecalis N518 after 18 hrs by agar dilution method; how it was run: as §1
Bacillus spizizenii = test: Antibacterial activity against Bacillus subtilis ATCC 6633 after 18 hrs by agar dilution method; how it was run: as §1
Bacillus cereus [13] = test: Antibacterial activity against Bacillus cereus N258 after 18 hrs by agar dilution method; how it was run: as §1
Enterococcus hirae = test: Antibacterial activity against Enterococcus hirae CIP 5855 after 18 hrs by agar dilution method; how it was run: as §1
Mammaliicoccus sciuri = test: Antibacterial activity against Staphylococcus sciuri N993 after 18 hrs by agar dilution method; how it was run: as §1
[14] = test system: Staphylococcus epidermidis; test: Antibacterial activity against Staphylococcus epidermidis CIP 53124 after 18 hrs by agar dilution method; how it was run: as §1
Enterococcus faecium [15] = test: Antibacterial activity against Enterococcus faecium N733 after 18 hrs by agar dilution method; how it was run: as §1
Staphylococcus aureus [16] = test: Antibacterial activity against Staphylococcus aureus CIP 483 after 18 hrs by agar dilution method; how it was run: as §1
Enterococcus durans = test: Antibacterial activity against Enterococcus durans CIP 104999 after 18 hrs by agar dilution method; how it was run: as §1
[17] = test system: Staphylococcus haemolyticus; test: Antibacterial activity against Staphylococcus haemolyticus CIP 8156 after 18 hrs by agar dilution method; how it was run: as §1
Enterococcus faecium [18] = test: Antibacterial activity against Enterococcus faecium N823 after 18 hrs by agar dilution method; how it was run: as §1
Enterococcus faecalis [19] = test: Antibacterial activity against Enterococcus faecalis N491 after 18 hrs by agar dilution method; how it was run: as §1
Staphylococcus aureus [20] = test: Antibacterial activity against Staphylococcus aureus CIP 53156 after 18 hrs by agar dilution method; how it was run: as §1
Listeria monocytogenes [21] = test: Antibacterial activity against Listeria monocytogenes N836 after 18 hrs by agar dilution method; how it was run: as §1
Bacillus cereus [22] = test: Antibacterial activity against Bacillus cereus CIP 6624 after 18 hrs by agar dilution method; how it was run: as §1
[23] = test system: Staphylococcus lugdunensis; test: Antibacterial activity against Staphylococcus lugdunensis ATCC 43809 after 18 hrs by agar dilution method; how it was run: as §1
Enterococcus faecium [24] = test: Antibacterial activity against Enterococcus faecium CIP 103014 after 18 hrs by agar dilution method; how it was run: as §1
Staphylococcus aureus [25] = test: Antibacterial activity against Staphylococcus aureus CRBIP 2121 after 18 hrs by agar dilution method; how it was run: as §1
Staphylococcus aureus [26] = test: Antibacterial activity against Staphylococcus aureus ATCC 9144 oxford after 18 hrs by agar dilution method; how it was run: as §1
Enterococcus faecalis [27] = test: Antibacterial activity against Enterococcus faecalis CIP 104676 after 18 hrs by agar dilution method; how it was run: as §1
[28] = test system: Enterococcus casseliflavus; test: Antibacterial activity against Enterococcus casseliflavus CIP 103018 after 18 hrs by agar dilution method; how it was run: as §1
[29] = test system: Staphylococcus saprophyticus; test: Antibacterial activity against Staphylococcus saprophyticus E260 after 18 hrs by agar dilution method; how it was run: as §1
Corynebacterium striatum = test: Antibacterial activity against Corynebacterium striatum N840 after 18 hrs by agar dilution method; how it was run: as §1
Enterococcus faecalis [30] = test: Antibacterial activity against Enterococcus faecalis CIP 103214 after 18 hrs by agar dilution method; how it was run: as §1
Enterococcus avium = test: Antibacterial activity against Enterococcus avium CIP 104053 after 18 hrs by agar dilution method; how it was run: as §1
Enterococcus faecium [31] = test: Antibacterial activity against Enterococcus faecium CIP 107387 after 18 hrs by agar dilution method; how it was run: as §1
Listeria innocua = test: Antibacterial activity against Listeria innocua E044 after 18 hrs by agar dilution method; how it was run: as §1
Enterococcus gallinarum [32] = test: Antibacterial activity against Enterococcus gallinarum N489 after 18 hrs by agar dilution method; how it was run: as §1
Staphylococcus aureus [33] = test: Antibacterial activity against Staphylococcus aureus CIP 5710 after 18 hrs by agar dilution method; how it was run: as §1
Enterococcus faecium [34] = test: Antibacterial activity against Enterococcus faecium N507 after 18 hrs by agar dilution method; how it was run: as §1
Enterococcus faecalis [35] = test: Antibacterial activity against Enterococcus faecalis N520 after 18 hrs by agar dilution method; how it was run: as §1
[36] = test system: Enterococcus casseliflavus; test: Antibacterial activity against Enterococcus casseliflavus N487 after 18 hrs by agar dilution method; how it was run: as §1
[37] = test system: Staphylococcus intermedius; test: Antibacterial activity against Staphylococcus intermedius N987 after 18 hrs by agar dilution method; how it was run: as §1
Staphylococcus aureus [38] = test: Antibacterial activity against Staphylococcus aureus ATCC 25923 after 18 hrs by agar dilution method; how it was run: as §1
Streptococcus agalactiae = test: Antibacterial activity against Streptococcus agalactiae CIP 103227 after 18 hrs by agar dilution method; conditions: ATCC 13813; how it was run: as §1

## GENTAMICIN
Enterococcus faecium [1]
  MIC: > 278 µM
Enterococcus gallinarum [2]
  MIC: 17 µM
Staphylococcus aureus [3]
  MIC: 1 µM
Staphylococcus aureus [4]
  MIC: 4 µM
Bacillus cereus [5]
  MIC: 1 µM
Listeria monocytogenes [6]
  MIC: 1 µM
Bacillus cereus [7]
  MIC: 2 µM
Listeria monocytogenes [8]
  MIC: 1 µM
Listeria monocytogenes [9]
  MIC: 1 µM
Enterococcus gallinarum [10]
  MIC: 17 µM
[11]
  MIC: 0.3 µM
Enterococcus faecalis [12]
  MIC: 70 µM
Bacillus spizizenii
  MIC: 0.3 µM
Bacillus cereus [13]
  MIC: 2 µM
Enterococcus hirae
  MIC: 35 µM
Mammaliicoccus sciuri
  MIC: < 0.14 µM
[14]
  MIC: 0.5 µM
Enterococcus faecium [15]
  MIC: > 278 µM
Staphylococcus aureus [16]
  MIC: 1 µM
Enterococcus durans
  MIC: 17 µM
[17]
  MIC: < 0.14 µM
Enterococcus faecium [18]
  MIC: > 278 µM
Enterococcus faecalis [19]
  MIC: > 278 µM
Staphylococcus aureus [20]
  MIC: 1 µM
Listeria monocytogenes [21]
  MIC: 1 µM
Bacillus cereus [22]
  MIC: 1 µM
[23]
  MIC: 0.5 µM
Enterococcus faecium [24]
  MIC: 17 µM
Staphylococcus aureus [25]
  MIC: > 278 µM
Staphylococcus aureus [26]
  MIC: 0.5 µM
Enterococcus faecalis [27]
  MIC: > 278 µM
[28]
  MIC: 9 µM
[29]
  MIC: < 0.14 µM
Corynebacterium striatum
  MIC: > 278 µM
Enterococcus faecalis [30]
  MIC: 35 µM
Enterococcus avium
  MIC: 2 µM
Enterococcus faecium [31]
  MIC: > 278 µM
Listeria innocua
  MIC: 1 µM
Enterococcus gallinarum [32]
  MIC: 4 µM
Staphylococcus aureus [33]
  MIC: 1 µM
Enterococcus faecium [34]
  MIC: > 278 µM
Enterococcus faecalis [35]
  MIC: > 278 µM
[36]
  MIC: 9 µM
[37]
  MIC: 139 µM
Staphylococcus aureus [38]
  MIC: 1 µM
Streptococcus agalactiae
  MIC: 2 µM

From ChEMBL document CHEMBL3585281, “Antibacterial Labdane Diterpenoids from Vitex vestita” (2015)
